PfHsp90 yeast 2: reduces growth (ATP signal) of yeast expressing P. falciparum Hsp90 | S. cerevisiae expressing PfHsp90, BacTiter-Glo ATP, 48 h; yeast lacking PDR1 and PDR3 efflux regulators | inhibition, % at 9.4 µM | actives 0.32% (n = 310,000);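 active means every replicate shows inhibition above about 80%, whatever the replicate mean, limit read from the data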
Rtt109 Vps75: blocks Candida albicans Rtt109/Vps75 acetyltransferase activity; Q5AAJ8; purified Rtt109/Vps75, ThioGlo CoA-SH fluorescence, 4 h; inhibition, % at 34.9 µM; actives 0.16% (n = 330,000); AID 540336;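 active means inhibition of at least 50% in every replicate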
Target sequence (Q5AAJ8 whole entry, looked up): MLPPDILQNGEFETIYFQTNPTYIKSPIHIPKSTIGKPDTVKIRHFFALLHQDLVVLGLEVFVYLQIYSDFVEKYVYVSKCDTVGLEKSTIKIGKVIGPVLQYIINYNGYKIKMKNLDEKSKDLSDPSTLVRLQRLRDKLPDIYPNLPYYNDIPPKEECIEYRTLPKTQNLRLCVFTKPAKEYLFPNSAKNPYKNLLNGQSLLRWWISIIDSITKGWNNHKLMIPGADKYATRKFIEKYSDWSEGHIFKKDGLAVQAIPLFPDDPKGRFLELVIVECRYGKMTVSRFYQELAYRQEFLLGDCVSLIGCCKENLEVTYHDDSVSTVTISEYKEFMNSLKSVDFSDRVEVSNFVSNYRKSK
CSC inhib: cancer stem cell inhibition; cancer stem cell-like cells viability, luminescence; inhibition, % at 7.5 µM; actives 1.1% (n = 300,000); AID 2717; in the data active means inhibition above about 75%; tested in HMLE shEcad cells
PglD inh: blocks C. jejuni PglD acetyltransferase activity | inhibition, % at 12.5 µM | AID 602405 | actives 0.098% (n = 360,000) | purified PglD enzyme, DTNB colorimetric CoA detection; in the data active means inhibition above about 16%, passing the limit was not always enough
FN deposit inh: fibronectin deposition inhibition | AH1F fibroblasts, Alexa488-fibronectin deposition fluorescence, overnight | inhibition, % at 12.6 µM | actives 0.086% (n = 350,000);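 active means mean inhibition across replicates of 30% or more, regardless of how many single replicates reach that level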
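Assay system: AH1F fibroblast monolayer, labelled fibronectin deposition. Amount: 10000 cells per well. Also added: labelled fibronectin 24 nM. Compound: single-point pinned compound. Incubation: cell attachment 1 h, compound and FN exposure overnight. Detection: fluorescence after three HBSS washes, excitation 485 nm, emission 525 nm. Read-out: inhibition of fibronectin deposition signal.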
SKKanGAS inh: blocks kanamycin growth of S. pyogenes SKKanGAS strain. BacTiter-Glo, 6 h. inhibition, % at 7.5 µM. AID 1662. actives 1.3% (n = 300,000);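 active means mean replicate score, as percent of positive control median, at least 50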;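 further: strain carries kanamycin resistance gene driven by streptokinase promoter and grows in 40 µg/ml kanamycin; loss of luminescence reflects streptokinase promoter inhibition or plain growth inhibition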
Numbers stand for hits; - = inactive; ? = inconclusive; . = no result shown. Most compounds without a hit are left out; they make up all but 1.7% or so of the library.

SMILES | PfHsp90 yeast 2 | Rtt109 Vps75 | CSC inhib | PglD inh | FN deposit inh | SKKanGAS inh
CCCCOc1ccc(C(=O)Nc2ccc3c(c2)OCO3)cc1 | - | - | 93 | . | - | -
N#C/C(=C\c1ccc(/C=C(/C#N)c2nn(CCO)c(N)c2C#N)cc1)c1nn(CCO)c(N)c1C#N | - | - | - | - | - | 67
CC(C)(C)SCCNC(=O)c1ccc(Cl)c([N+](=O)[O-])c1 | 102 | - | - | . | - | -
CCOC(=O)c1cnc(-n2nc(C)cc2C)nc1Nc1ccc(O)cc1 | - | - | - | . | - | -
Cc1ccc(C)c(OCCCCN2CCNCC2)c1C | - | - | 129 | - | - | -
Cc1cccc(N2C(=O)/C(=C\c3ccc(OC(F)F)cc3)c3ccccc3C2=O)c1 | 97 | - | - | . | - | -
O=C(Nc1ccc(Cl)c(Cl)c1)Nc1ccon1 | - | - | - | - | - | 67
Cc1nn(Cc2ccc(Cl)c(Cl)c2)c(C)c1NC(=O)c1cc(-c2ccc3c(c2)OCO3)on1 | - | - | 81 | - | - | -
CN(C)C(=O)c1ccc(-c2ccc3c(c2)[C@@H]2[C@@H](CCN2C(=O)C2CCCCC2)[C@H](CO)N3C)cc1 | . | . | . | . | - | .
Cc1cc(Oc2ccc(Cl)cc2)nc(-c2ccccc2O)n1 | - | - | - | - | . | 53
C[C@H]1CN([C@@H](C)CO)C(=O)c2cccc(NC(=O)c3ccncc3)c2O[C@@H]1CN(C)CC1CC1 | . | . | . | - | . | .
CC(=O)c1ccc(NC(=O)c2cn(-c3ccccc3)nc2-c2ccncc2)cc1 | - | - | - | - | . | -
CN(C)C(=O)C[C@H]1CC[C@@H]2[C@@H](COc3ccc(NC(=O)C4CCOCC4)cc3C(=O)N2C)O1 | . | . | . | - | - | .
Nc1[nH]n2c(=O)c3c(nc2c1N=Nc1ccccc1)CCCC3 | - | - | . | . | . | -
COc1cc(/C=N/N(c2ccccc2)c2ccccc2)ccc1O | - | - | 98.9 | - | - | -
CC1=NOC(=O)/C1=C\c1ccc(-c2ccc(Br)cc2C(=O)O)o1 | - | - | - | - | - | -
COc1cccc2c1C(=O)c1c(O)c3c(c(O)c1C2=O)C[C@@](O)(C(=O)CO)C[C@@H]3O[C@H]1C[C@H](N)[C@H](O)[C@H](C)O1 | - | ? | - | - | - | 107
C/C(=N\NC(=O)c1ccc(F)cc1)c1ccccn1 | - | - | 104.3 | . | - | 88.5
O=C(C[C@@H]1CC[C@@H](NS(=O)(=O)c2ccc(F)cc2)[C@@H](CO)O1)NC1CCC1 | . | . | . | - | . | .
CCC(=O)N1C[C@H](O)COC[C@H]2O[C@H](CC(=O)N3CCCCC3)CC[C@@H]21 | . | . | . | - | - | .
OC(c1cc(C(F)(F)F)nc2c(C(F)(F)F)cccc12)C1CCCCN1 (centres undefined) | - | - | - | - | - | .
OCCNc1nc(Nc2cc(Cl)ccc2OC2CCCC2)nc(N2CCCC2)n1 | - | - | - | - | - | 68
COc1ccccc1/C=C1\S/C(=N/NC(=O)c2cccc(Br)c2)NC1=O | - | - | 114.3 | - | - | 81.0
Cc1cc(OCC(=O)Nc2ccc(S(=O)(=O)NC3=NCCCCC3)cc2)c(C(C)C)cc1Cl | - | - | 85.0 | - | - | -
COc1ccc(CN(C)C[C@H]2Oc3ccc(NC(=O)C4CC4)cc3C(=O)N([C@@H](C)CO)C[C@@H]2C)cc1 | . | . | . | - | - | .
SMILES | PfHsp90 yeast 2 | Rtt109 Vps75 | CSC inhib | PglD inh | FN deposit inh | SKKanGAS inh
C#CCOCCOCCOCCNc1nc(N2CCOCC2)nc(N2CCN(C(=O)CCCCCCCCCCNC(=O)[C@@H]([C@H](C)CC)n3cc(CCCCCN)nn3)CC2)n1 | - | - | - | - | - | .
Cc1ccccc1CNC(=O)c1ccc(Cl)c([N+](=O)[O-])c1 | - | - | - | . | - | -
Cc1cc(C)c2nc(-c3ccccn3)cc(C(=O)Nc3ccc(S(=O)(=O)Nc4cc(C)on4)cc3)c2c1 | - | - | - | - | - | -
CCn1c(C)nc2cc(C(=O)N/N=C/c3cccc(OC)c3O)ccc21 | - | - | 109 | . | - | -
CC(C)c1ccc(NC(=O)c2cc(S(=O)(=O)NCC3COc4ccccc4O3)ccc2F)cc1 (centres undefined) | - | - | 123 | . | - | 69
C/C(=N\NC(=O)COc1ccc(C)cc1C(C)C)c1cc2ccccc2o1 | - | - | . | . | - | 57.4
Cc1cccc(Nc2nc(N)nc(CN3CCN(c4ccccc4F)CC3)n2)c1 | - | - | - | - | - | 71.9
C/C=C/c1ccc2c(c1)O[C@@H](CN(C)C)[C@@H](C)CN([C@H](C)CO)S2(=O)=O | . | . | . | - | - | .
CCCCC(=O)Nc1nc(C)c(-c2csc(Nc3cc(OC)ccc3OC)n2)s1 | - | - | 81.3 | - | - | -
Cc1cc(O)c(NC(=S)NC(=O)c2ccc(-c3ccc(Cl)cc3)o2)cc1C | . | - | - | . | . | 92
O=C1CC(N2CCN(c3nc4ccccc4s3)CC2)C(=O)N1Cc1cccs1 (centres undefined) | 105 | - | - | - | . | -
Cc1ccc(C(C[N+](=O)[O-])n2nc(C)cc2C)cc1 (centres undefined) | - | - | 101 | - | . | -
CN(Cc1cccc(C(F)(F)F)c1)C(=O)C1CCC(=O)N(CC2CCCCC2)C1 (centres undefined) | - | - | - | - | - | -
Nc1ccccc1SC(CC(=O)c1ccccc1)c1ccccc1 (centres undefined) | . | . | . | - | . | .
CCC(=O)N1[C@@H](CO)[C@@H]2c3ccccc3N(C(=O)CC(F)(F)F)C[C@@H]21 | . | . | . | - | . | .
COc1ccccc1OCCNC(=O)c1ccc(C(C)(C)C)cc1 | - | . | - | . | - | -
O=C(C[C@H]1C[C@H]2c3cc(NC(=O)Nc4ccccc4F)ccc3O[C@H]2[C@H](CO)O1)NC1CCCC1 | . | . | . | - | - | .
Cc1onc(-c2ccccc2)c1C(=O)NC(=S)NNC(=O)c1ccc(O)cc1 | - | - | - | . | . | 105.8
CC(C)c1c(C(=O)N/N=C/c2ccc3c(c2)OCO3)nnn1-c1nonc1N | - | - | - | - | - | -
C#CC(c1ccccc1)(c1ccccc1)n1ccnc1 | . | . | . | . | - | .
C[C@@H]1CN([C@H](C)CO)C(=O)c2ccccc2-c2ccccc2CO[C@@H]1CN(C)C(=O)Cc1ccccc1 | . | . | . | - | - | .
O=C(NCCCN1CCN(c2cccc(Cl)c2)CC1)c1cccc(N2CCCC2=O)c1 | - | - | - | . | . | -
COc1ccccc1OCCNC(=O)c1ccc(Br)cc1 | 97 | - | - | - | - | -
COc1ccc(CCC(C)NCC2CCCCC2)cc1 (centres undefined) | - | - | 93 | - | . | -
Cc1nn(C)cc1C(=O)Nc1cc(Oc2ccc(Cl)cc2)cc([N+](=O)[O-])c1 | - | - | - | - | . | -
C/C(=N\NC(=O)c1cc2ccccc2cc1O)c1cc2ccccc2o1 | - | - | 92.8 | - | - | 77.8
CC(C)NC(=O)N1[C@H](CO)[C@H]2c3ccccc3N(C)C[C@H]21 | . | . | . | - | - | .
O=C1S/C(=C\c2ccc(N3CCOCC3)o2)C(=O)N1c1ccccc1 | - | - | - | . | - | -

Bioassay records (PubChem BioAssay)
